# Data reported in ChEMBL document CHEMBL4819032, “Structure-based design of highly selective 2,4,5-trisubstituted pyrimidine CDK9 inhibitors as anti-cancer agents” (Eur J Med Chem, 2021).
# The source made the active and inactive calls. The calls are words filed in the database; no cut-off is given here.
# What was measured:
# HCT-116 [1] = test: Growth inhibition of human HCT-116 cells after 48 hrs by MTT assay; format: functional
# A2780 [2] = test: Induction of cell cycle arrest in human A2780 cells assessed as accumulation at pre-G1 phase at 1 uM after 24 hrs by propidium iodide staining based flow cytometric analysis (reference value: 1.2%); format: functional
# A2780 [3] = test: Induction of apoptosis in human A2780 cells assessed as late apoptotic cells at 1 uM after 24 hrs by Annexin V-FITC/PI staining based flow cytometric analysis (reference value: 2.8%); format: functional
# Method in brief: (§1)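 A2780 cells cultured 24 h in medium alone or with varying inhibitor concentrations, then stained with FITC-annexin V/PI per kit protocol and analysed by flow cytometry. Run in triplicate and repeated at least twice; significance by one-way ANOVA, p < 0.01.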
# A2780 [4] = test: Induction of apoptosis in human A2780 cells assessed as necrotic cells at 1 uM after 24 hrs by Annexin V-FITC/PI staining based flow cytometric analysis (reference value: 3.6%); format: functional; method in brief: as §1
# A2780 [5] = test: Induction of apoptosis in human A2780 cells assessed as necrotic cells at 2 uM after 24 hrs by Annexin V-FITC/PI staining based flow cytometric analysis (reference value: 3.6%); format: functional; method in brief: as §1
# A2780 [6] = test: Induction of cell cycle arrest in human A2780 cells assessed as accumulation at G2/M phase at 0.5 uM after 24 hrs by propidium iodide staining based flow cytometric analysis (reference value: 21.6%); format: functional
# Method in brief: (§2)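 4 × 10⁵ A2780 cells cultured 24 h in medium alone or with varying inhibitor concentrations, harvested into hypotonic fluorochrome solution (0.1% sodium citrate, 0.1% Triton X-100, propidium iodide, 100 ug/ml RNase A), and DNA content analysed by flow cytometry. Representative of three independent experiments.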
# A2780 [7] = test: Induction of apoptosis in human A2780 cells assessed as late apoptotic cells at 5 uM after 24 hrs by Annexin V-FITC/PI staining based flow cytometric analysis (reference value: 2.8%); format: functional; method in brief: as §1
# A2780 [8] = test: Induction of apoptosis in human A2780 cells assessed as early apoptotic cells at 1 uM after 24 hrs by Annexin V-FITC/PI staining based flow cytometric analysis (reference value: 1.6%); format: functional; method in brief: as §1
# A2780 [9] = test: Induction of cell cycle arrest in human A2780 cells assessed as accumulation at S phase at 0.5 uM after 24 hrs by propidium iodide staining based flow cytometric analysis (reference value: 20%); format: functional; method in brief: as §2
# HeLa = test: Growth inhibition of human HeLa cells after 48 hrs by MTT assay; format: functional
# A2780 [10] = test: Induction of apoptosis in human A2780 cells assessed as late apoptotic cells at 0.5 uM after 24 hrs by Annexin V-FITC/PI staining based flow cytometric analysis (reference value: 2.8%); format: functional; method in brief: as §1
# HCT-116 [11] = test: Induction of apoptosis in human HCT-116 cells assessed as increase in cleaved-PARP protein expression at 0.5 to 5 uM after 24 hrs by Western blot analysis; format: functional, cell-based; details: dose 0.5-5 µM
# A2780 [12] = test: Induction of cell cycle arrest in human A2780 cells assessed as accumulation at pre-G1 phase at 5 uM after 24 hrs by propidium iodide staining based flow cytometric analysis (reference value: 1.2%); format: functional
# A2780 [13] = test: Induction of apoptosis in human A2780 cells assessed as early apoptotic cells at 0.5 uM after 24 hrs by Annexin V-FITC/PI staining based flow cytometric analysis (reference value: 1.6%); format: functional; method in brief: as §1
smiles,measurement,setting,value
CNc1nc(C)c(-c2nc(Nc3cccc(N4CCN5CCC4CC5)c3)ncc2C)s1,GI50,HCT-116 [1],1070 nM
same,Activity,A2780 [2],6.5%
same,Activity,A2780 [3],13.1%
same,Activity,A2780 [4],3%
same,Activity,A2780 [5],2.5%
same,Activity,A2780 [6],22.2%
same,Activity,A2780 [7],47.2%
same,Activity,A2780 [8],9.3%
same,Activity,A2780 [9],15.3%
same,GI50,HeLa,800 nM
same,Activity,A2780 [10],6.2%
same,Activity,HCT-116 [11],Active
same,Activity,A2780 [12],34%
same,Activity,A2780 [13],3.6%
